Laboratory results: ChEMBL document CHEMBL2034974, “Design, synthesis and structure-activity relationships of new triazole derivatives containing N-substituted phenoxypropylamino side chains” (2012)
Converted amounts (≈) assume the structure as drawn.

Columns and labels:
Format in all cases: functional
Pichia kudriavzevii = assay: Antifungal activity against Candida krusei after 24 hrs by serial dilution method
Procedure, shortened: (§1)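 NCCLS broth microdilution in 96-well plates, with ATCC or clinical isolate strains. Medium was RPMI 1640 buffered with 0.165 M MOPS, and compounds were dissolved in DMSO and serially diluted in medium. Yeasts were incubated at 35 °C and growth was read at 24 h. MIC80 was taken as the lowest concentration giving ≥80% growth inhibition versus the drug-free control.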

Candida albicans = assay: Antifungal activity against Candida albicans after 24 hrs by serial dilution method; procedure, shortened: as §1
Trichophyton rubrum = assay: Antifungal activity against Trichophyton rubrum by serial dilution method
Procedure, shortened: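 Dermatophyte, ATCC or clinical isolate, tested by NCCLS serial-dilution microtest in RPMI 1640 buffered with 0.165 M MOPS. Compounds were dissolved in DMSO and diluted serially in medium, and incubation was at 28 °C. The endpoint was MIC80, the lowest concentration reducing turbidity to ≥80% inhibition of control growth.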

Candida tropicalis = assay: Antifungal activity against Candida tropicalis after 24 hrs by serial dilution method; procedure, shortened: as §1
Cryptococcus neoformans = assay: Antifungal activity against Cryptococcus neoformans after 72 hrs by serial dilution method
Procedure, shortened: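 Cryptococcus yeast, ATCC or clinical isolate, tested by NCCLS serial dilution in 96-well plates with RPMI 1640 plus 0.165 M MOPS. Compounds were dissolved in DMSO and serially diluted in medium. Incubation was at 35 °C with MIC80 read at 72 h, defined as the lowest concentration giving ≥80% growth inhibition relative to control.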

Candida parapsilosis = assay: Antifungal activity against Candida parapsilosis after 24 hrs by serial dilution method; conditions: Lodderomyces parapsilosis; procedure, shortened: as §1

Row | SMILES | MIC80 (Pichia kudriavzevii) [µg/mL] | MIC80 (Candida albicans) [µg/mL] | MIC80 (Trichophyton rubrum) [µg/mL] | MIC80 (Candida tropicalis) [µg/mL] | MIC80 (Cryptococcus neoformans) [µg/mL] | MIC80 (Candida parapsilosis) [µg/mL]
1 | CCN(CCCOc1ccccc1)CC(O)(Cn1cncn1)c1ccc(F)cc1F (racemic) | 1 (≈ 2.4 µM) | 0.0313 (≈ 0.0752 µM) | 1 (≈ 2.4 µM) | 0.5 (≈ 1.2 µM) | 1 (≈ 2.4 µM) | 2 (≈ 4.8 µM)
2 | C=CCN(CCCOc1ccccc1)CC(O)(Cn1cncn1)c1ccc(F)cc1F (racemic) | 1 (≈ 2.33 µM) | 0.25 (≈ 0.583 µM) | 1 (≈ 2.33 µM) | 1 (≈ 2.33 µM) | 2 (≈ 4.67 µM) | 64 (≈ 149 µM)
3 | CCCN(CCCOc1ccc(Br)cc1)CC(O)(Cn1cncn1)c1ccc(F)cc1F (racemic) | 4 (≈ 7.85 µM) | 2 (≈ 3.93 µM) | 8 (≈ 15.7 µM) | 2 (≈ 3.93 µM) | 4 (≈ 7.85 µM) | > 64
4 | CCOC(=O)CN(CCCOc1ccccc1)CC(O)(Cn1cncn1)c1ccc(F)cc1F (racemic) | 4 (≈ 8.43 µM) | 2 (≈ 4.21 µM) | 8 (≈ 16.9 µM) | 8 (≈ 16.9 µM) | 8 (≈ 16.9 µM) | > 64
5 | CN(CCCOc1ccccc1)CC(O)(Cn1cncn1)c1ccc(F)cc1F (centres undefined) | 0.5 (≈ 1.24 µM) | 0.0125 (≈ 0.0311 µM) | 1 (≈ 2.48 µM) | < 0.125 | 1 (≈ 2.48 µM) | 0.125 (≈ 0.311 µM)
6 | COC(=O)CN(CCCOc1ccc(Br)cc1)CC(O)(Cn1cncn1)c1ccc(F)cc1F (racemic) | 4 (≈ 7.42 µM) | 2 (≈ 3.71 µM) | 8 (≈ 14.8 µM) | 4 (≈ 7.42 µM) | 8 (≈ 14.8 µM) | 64 (≈ 119 µM)
7 | CC(C)(C)OC(=O)CN(CCCOc1ccc(Br)cc1)CC(O)(Cn1cncn1)c1ccc(F)cc1F (racemic) | 4 (≈ 6.88 µM) | 4 (≈ 6.88 µM) | 64 (≈ 110 µM) | 16 (≈ 27.5 µM) | 64 (≈ 110 µM) | 64 (≈ 110 µM)
8 | CCOC(=O)CN(CCCOc1ccc(Br)cc1)CC(O)(Cn1cncn1)c1ccc(F)cc1F (racemic) | 32 (≈ 57.8 µM) | 4 (≈ 7.23 µM) | 16 (≈ 28.9 µM) | 16 (≈ 28.9 µM) | 32 (≈ 57.8 µM) | 16 (≈ 28.9 µM)
9 | OC(Cn1cncn1)(Cn1cncn1)c1ccc(F)cc1F [FLUCONAZOLE] | 4 (≈ 13.1 µM) | 0.5 (≈ 1.63 µM) | 1 (≈ 3.27 µM) | 1 (≈ 3.27 µM) | 2 (≈ 6.53 µM) | 1 (≈ 3.27 µM)
10 | OC(CN(CCCOc1ccc(Br)cc1)Cc1ccc(F)cc1)(Cn1cncn1)c1ccc(F)cc1F (racemic) | 8 (≈ 13.9 µM) | 4 (≈ 6.95 µM) | 16 (≈ 27.8 µM) | 8 (≈ 13.9 µM) | 32 (≈ 55.6 µM) | 2 (≈ 3.48 µM)
11 | Cc1ccc(CN(CCCOc2ccc(Br)cc2)CC(O)(Cn2cncn2)c2ccc(F)cc2F)cc1 (racemic) | 8 (≈ 14 µM) | 4 (≈ 7 µM) | 64 (≈ 112 µM) | 8 (≈ 14 µM) | 64 (≈ 112 µM) | 0.5 (≈ 0.875 µM)
12 | CCCCN(CCCOc1ccccc1)CC(O)(Cn1cncn1)c1ccc(F)cc1F (racemic) | 1 (≈ 2.25 µM) | 2 (≈ 4.5 µM) | 8 (≈ 18 µM) | 8 (≈ 18 µM) | 4 (≈ 9 µM) | 16 (≈ 36 µM)
13 | C=CCN(CCCOc1ccc(Br)cc1)CC(O)(Cn1cncn1)c1ccc(F)cc1F (racemic) | 2 (≈ 3.94 µM) | 2 (≈ 3.94 µM) | 8 (≈ 15.8 µM) | 1 (≈ 1.97 µM) | 4 (≈ 7.88 µM) | 16 (≈ 31.5 µM)
14 | OC(CN(CCCOc1ccccc1)Cc1ccc(F)cc1)(Cn1cncn1)c1ccc(F)cc1F (racemic) | 8 (≈ 16.1 µM) | 4 (≈ 8.06 µM) | 32 (≈ 64.4 µM) | 8 (≈ 16.1 µM) | 8 (≈ 16.1 µM) | 16 (≈ 32.2 µM)
15 | CCCCN(CCCOc1ccc(Br)cc1)CC(O)(Cn1cncn1)c1ccc(F)cc1F (racemic) | 4 (≈ 7.64 µM) | 2 (≈ 3.82 µM) | 16 (≈ 30.6 µM) | 4 (≈ 7.64 µM) | 4 (≈ 7.64 µM) | 4 (≈ 7.64 µM)
16 | C#CCN(CCCOc1ccccc1)CC(O)(Cn1cncn1)c1ccc(F)cc1F (racemic) | 1 (≈ 2.34 µM) | 0.25 (≈ 0.586 µM) | 4 (≈ 9.38 µM) | 4 (≈ 9.38 µM) | 4 (≈ 9.38 µM) | 8 (≈ 18.8 µM)
17 | CC(C)CN(CCCOc1ccc(Br)cc1)CC(O)(Cn1cncn1)c1ccc(F)cc1F (racemic) | 4 (≈ 7.64 µM) | 4 (≈ 7.64 µM) | 8 (≈ 15.3 µM) | 8 (≈ 15.3 µM) | 16 (≈ 30.6 µM) | 8 (≈ 15.3 µM)
18 | OC(CNCCCOc1ccccc1)(Cn1cncn1)c1ccc(F)cc1F (racemic) | < 0.125 | 0.0625 (≈ 0.161 µM) | 2 (≈ 5.15 µM) | < 0.125 | 1 (≈ 2.57 µM) | 0.5 (≈ 1.29 µM)
19 | CCN(CCCOc1ccc(Br)cc1)CC(O)(Cn1cncn1)c1ccc(F)cc1F (racemic) | 4 (≈ 8.07 µM) | 0.5 (≈ 1.01 µM) | 2 (≈ 4.04 µM) | 1 (≈ 2.02 µM) | 1 (≈ 2.02 µM) | 2 (≈ 4.04 µM)
20 | CCC(C)n1ncn(-c2ccc(N3CCN(c4ccc(OCC5COC(Cn6cncn6)(c6ccc(Cl)cc6Cl)O5)cc4)CC3)cc2)c1=O (centres undefined) [ITRACONAZOLE] | 1 (≈ 1.42 µM) | 0.125 (≈ 0.177 µM) | 0.125 (≈ 0.177 µM) | < 0.125 | 0.5 (≈ 0.709 µM) | 4 (≈ 5.67 µM)
21 | CC(C)(C)OC(=O)CN(CCCOc1ccccc1)CC(O)(Cn1cncn1)c1ccc(F)cc1F (racemic) | 8 (≈ 15.9 µM) | 4 (≈ 7.96 µM) | 64 (≈ 127 µM) | 8 (≈ 15.9 µM) | > 64 | > 64
22 | CN(CCCOc1ccc(Br)cc1)CC(O)(Cn1cncn1)c1ccc(F)cc1F (centres undefined) | 2 (≈ 4.16 µM) | 0.5 (≈ 1.04 µM) | 2 (≈ 4.16 µM) | 2 (≈ 4.16 µM) | 1 (≈ 2.08 µM) | 1 (≈ 2.08 µM)
23 | Cc1ccc(CN(CCCOc2ccccc2)CC(O)(Cn2cncn2)c2ccc(F)cc2F)cc1 (racemic) | 4 (≈ 8.12 µM) | 8 (≈ 16.2 µM) | 16 (≈ 32.5 µM) | 8 (≈ 16.2 µM) | 4 (≈ 8.12 µM) | 8 (≈ 16.2 µM)
24 | OC(CNCCCOc1ccc(Br)cc1)(Cn1cncn1)c1ccc(F)cc1F (racemic) | < 0.125 | 0.0313 (≈ 0.067 µM) | 0.5 (≈ 1.07 µM) | < 0.125 | 1 (≈ 2.14 µM) | 0.5 (≈ 1.07 µM)
25 | OC(CN(CCCOc1ccc(Br)cc1)Cc1ccccc1)(Cn1cncn1)c1ccc(F)cc1F (racemic) | 4 (≈ 7.18 µM) | 2 (≈ 3.59 µM) | 4 (≈ 7.18 µM) | 8 (≈ 14.4 µM) | 16 (≈ 28.7 µM) | 32 (≈ 57.4 µM)
26 | CCCN(CCCOc1ccccc1)CC(O)(Cn1cncn1)c1ccc(F)cc1F (racemic) | 1 (≈ 2.32 µM) | 1 (≈ 2.32 µM) | 4 (≈ 9.29 µM) | 16 (≈ 37.2 µM) | 1 (≈ 2.32 µM) | 32 (≈ 74.3 µM)
27 | C#CCN(CCCOc1ccc(Br)cc1)CC(O)(Cn1cncn1)c1ccc(F)cc1F (racemic) | 8 (≈ 15.8 µM) | 0.5 (≈ 0.989 µM) | 8 (≈ 15.8 µM) | 8 (≈ 15.8 µM) | 8 (≈ 15.8 µM) | 32 (≈ 63.3 µM)
28 | OC(CN(CCCOc1ccccc1)Cc1ccccc1)(Cn1cncn1)c1ccc(F)cc1F (racemic) | 8 (≈ 16.7 µM) | 2 (≈ 4.18 µM) | 16 (≈ 33.4 µM) | 8 (≈ 16.7 µM) | 16 (≈ 33.4 µM) | 64 (≈ 134 µM)
29 | COC(=O)CN(CCCOc1ccccc1)CC(O)(Cn1cncn1)c1ccc(F)cc1F (racemic) | 4 (≈ 8.69 µM) | 2 (≈ 4.34 µM) | 2 (≈ 4.34 µM) | 8 (≈ 17.4 µM) | 16 (≈ 34.7 µM) | > 64
